Measured values reported in ChEMBL document CHEMBL1134437, “Synthesis and biological evaluation of novel pyrazoles and indazoles as activators of the nitric oxide receptor, soluble guanylate cyclase” (J Med Chem, 2001).

How the values were obtained:
[1] = (§1) Bovine sGC stimulation measured as relative enzyme activity (percentage of DEA/NO response for the compound to compound 3); type: functional
In short: (§2)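 Baculovirus-expressed bovine sGC from Sf21 cells, partially purified on Mono-Q. Compound at 1 µM single concentration in Tris buffer pH 7.4 with 5 mM MgCl2, IBMX and GTP; sGC submaximally stimulated with 300 nM DEA/NO, 10 min at room temperature. cGMP by competitive enzyme immunoassay, duplicate, at least n = 2; expressed as % of DEA/NO response, then ratio to benzydamine.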

[2] = Activation of bovine sGC Enzyme (soluble Guanylate Cyclase) in Sf21 cells infected with baculo virus in the presence of 30 nM of PAPA/NO; type: cell-based
In short: (§3)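 Bovine sGC expressed in Sf21 cells (baculovirus, 2.5 µg/mL hemin, 27 °C, 48 h), partially purified by Mono-Q anion exchange. Reaction in Tris buffer pH 7.4 with 5 mM MgCl2, 120 µg/mL enzyme, IBMX and GTP, stimulated by 30 nM PAPA/NO, room temperature, 10 min. cGMP read by competitive enzyme immunoassay. EC50 from nonlinear regression, mean ± SEM of at least 3 independent experiments.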

Homo sapiens [3] = organism: Homo sapiens; assay: Percent inhibition of collagen-induced platelet aggregation at 100 uM concentration; type: functional
[4] = Bioavailability in rat after (dose 2 mg/kg p.o.); type: ADME, organism-based; conditions: in vivo, po
In short: (§4)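 Male Sprague-Dawley rats, cassette-dosed at 2 mg/kg in PBS orally (iv arm also run). Serum extracted into diethyl ether and analysed by reversed-phase C18 HPLC.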

Homo sapiens [5] = organism: Homo sapiens; assay: Concentration required to inhibit collagen-induced platelet aggregation by 50%; type: functional
In short: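 Washed human platelets, prepared from citrated blood with PGI2 and normalized to 250 000 cells/µL in calcium-free Tyrode's buffer pH 7.4. Compound (DMSO ≤0.1% final) added 1 min before an EC50 dose of collagen. Light-transmittance aggregometry at 37 °C, response read 3 min after collagen and normalized to collagen control. IC50 from dose-response curves, mean ± SEM, at least 2 experiments.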

Rattus norvegicus [6] = assay: (§5) Compound was evaluated for pharmacokinetic parameter was determined after oral dosing of 2 mg/kg in rat; type: ADME, organism-based; parameters: dose 2 mg/kg, route oral; conditions: in vivo; in short: as §4
[7] = as §5; type: ADME, organism-based; parameters: dose 2 mg/kg, route oral; conditions: in vivo; in short: as §4
Rattus norvegicus [8] = assay: Area under curve (AUC) was determined after oral dosing of 5 mg/kg in rat; type: ADME, organism-based; parameters: dose 5 mg/kg, route oral; conditions: in vivo
In short: (§6)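 Male Sprague-Dawley rats given 5 mg/kg in PBS orally (iv arm also run). Blood taken predose and at 0.5, 1, 2, 3, 4, 6, 10 and 24 h after oral dosing. Serum extracted into diethyl ether and analysed by reversed-phase C18 HPLC.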

[9] = Cmax was determined after oral dosing of 5 mg/kg in rat; type: ADME, organism-based; parameters: dose 5 mg/kg, route oral; conditions: in vivo; in short: as §6
[10] = Bioavailability in rat after (dose 5 mg/kg p.o.); type: ADME, organism-based; conditions: in vivo, po; in short: as §6
Homo sapiens [11] = organism: Homo sapiens; assay: Percent inhibition of collagen-induced platelet aggregation by 50% at a concentration of 100 uM; type: functional
[12] = Activation of sGC Enzyme (soluble Guanylate Cyclase) in Sf21 cells infected with baculo virus in the presence of 30 nM of PAPA/NO; type: functional, cell-based; in short: as §3
Homo sapiens [13] = organism: Homo sapiens; assay: Percent inhibition of collagen-induced platelet aggregation at 50 uM concentration; type: functional
[14] = as §1; in short: as §2

Row | Compound | REA [1] | also measured
1 | NCCCOc1nn(Cc2ccccc2)c2ccccc12 | 0.48 | 
2 | CN(C)CCCOc1cc(Cc2ccccc2)n[nH]1 | 1.54 | EC50 [2]: 0.165 µM; IC50 (Homo sapiens [5]): 49.2 µM
3 | CN1CCCC(COc2cc(-c3ccccc3)[nH]n2)C1 (centres undefined) | 0.61 | 
4 | CC(COc1nn(Cc2ccccc2)c2ccccc12)CN(C)C (centres undefined) | 0.62 | IC50 (Homo sapiens [5]): 4.18 µM
5 | OCc1ccc(-c2nn(Cc3ccccc3)c3ccccc23)o1 |  | EC50 [12]: 4.11 µM
6 | CN(C)CCCNc1cc(-c2ccccc2)[nH]n1 | 0.66 | 
7 | CN(C)CCCOc1cc(-c2ccncc2)[nH]n1 | 1.15 | inhibition at 100 µM (Homo sapiens [3]): 0%
8 | CN(C)CCCOc1[nH]nc2ccccc12 |  | inhibition at 50 µM (Homo sapiens [13]): 50%; REA [14]: 1.93
9 | Nc1cc(COc2cc(-c3ccccc3)[nH]n2)ccn1 | 0.53 | 
10 | CCCN(CCC)C(=O)c1cc(OCCCN(C)C)nn1Cc1ccccc1 | 1.22 | inhibition at 100 µM (Homo sapiens [3]): 35%
11 | Nc1ncccc1COc1cc(-c2ccccc2)[nH]n1 | 0.69 | 
12 | CN(C)CCCOc1cc(-c2ccoc2)[nH]n1 | 1.31 | IC50 (Homo sapiens [5]): 99 µM
13 | CN(C)CCCOc1cc(C(=O)N2CCOCC2)n(Cc2ccccc2)n1 | 0.84 | inhibition at 100 µM (Homo sapiens [3]): 90%
14 | COc1cc(-c2cc(OCCCN(C)C)[nH]n2)cc(OC)c1OC | 1.1 | IC50 (Homo sapiens [5]): 41.1 µM
15 | CC(=O)n1nc(OCCCN(C)C)c2ccccc21 | 0.82 | 
16 | CN(C)CCCOc1nn(CCCN(C)C)c2ccccc12 | 0.79 | 
17 | CC(C)n1nc(OCCCN(C)C)c2ccccc21 | 0.66 | 
18 | CN(C)CCCOc1nn(C(=O)N(C)C)c2ccccc12 | 0.78 | 
19 | CN(C)CCCOc1cc(C(F)(F)F)[nH]n1 | 1.13 | inhibition at 100 µM (Homo sapiens [3]): 8%
20 | c1ccc(-c2cc(OCCCN3CCCC3)n[nH]2)cc1 | 0.85 | 
21 | CN(C)CCCCc1cc(-c2ccccc2)[nH]n1 | 0.68 | 
22 | CN(C)CCCOc1nn(S(C)(=O)=O)c2ccccc12 | 1.07 | IC50 (Homo sapiens [5]): 21.6 µM

Further lines, with some results ahead:

Row | REA [1] | Compound | also measured
23 | 0.95 | CNC(=O)c1cc(OCCCN(C)C)nn1Cc1ccccc1 | 
24 | 1.49 | CN(C)CCCOc1cc(-c2ccccc2)[nH]n1 | EC50 [2]: 0.72 µM; inhibition at 100 µM (Homo sapiens [3]): 19%
25 | 0.33 | CN(C)CCOc1nn(Cc2ccccc2)c2ccccc12 | 
26 | 1.08 | CN(C)CCCOc1cc(-c2ccccc2)n(Cc2ccccc2)n1 | EC50 [2]: 0.44 µM; bioavailability [4]: 2%; IC50 (Homo sapiens [5]): 2.37 µM; AUC (Rattus norvegicus [6]): 15.5 ng·h/mL; Cmax [7]: 3.1 ng/mL
27 | 1.28 | CN(C)CCCOc1cc(-c2ccccc2)n(-c2ccccc2)n1 | AUC (Rattus norvegicus [8]): 3.3 ng·h/mL; EC50 [2]: 0.58 µM; Cmax [9]: 1.4 ng/mL; IC50 (Homo sapiens [5]): 2.84 µM; bioavailability [10]: < 2%
28 | 0.42 | CCN(CC)CCCOc1cc(-c2ccccc2)[nH]n1 | 
29 | 0.93 | CN(C)CCCOc1cc(C(=O)N(C)C)n(Cc2ccccc2)n1 | inhibition at 100 µM (Homo sapiens [3]): 4%
30 | 0.71 | CN(C)CCCOc1ccn(-c2ccccc2)n1 | inhibition at 100 µM (Homo sapiens [11]): 3%
31 | 1.16 | CN(C)CCCOc1nn(-c2ccccc2)c2ccccc12 | bioavailability [4]: 2%; IC50 (Homo sapiens [5]): 2.46 µM; AUC (Rattus norvegicus [6]): 7.9 ng·h/mL; Cmax [7]: 3.2 ng/mL
32 | 1.01 | CN(C)CCCOc1cc(C(=O)O)n(Cc2ccccc2)n1 | 
33 | 1.22 | CN(C)CCCOc1cc(C(=O)NCc2ccccc2)n(Cc2ccccc2)n1 | inhibition at 100 µM (Homo sapiens [3]): 25%
34 | 1.17 | CN(C)CCCOc1[nH]ncc1-c1ccccc1 | IC50 (Homo sapiens [5]): 12 µM
35 | 0.72 | CN(C)CCCOc1cc(-c2ccccc2)nn1Cc1ccccc1 | 
36 | 0.79 | CN(C)CCCCOc1nn(Cc2ccccc2)c2ccccc12 | IC50 (Homo sapiens [5]): 7.62 µM
37 | 1.04 | CN(C)CCCOc1nn(C(=O)c2ccccc2)c2ccccc12 | IC50 (Homo sapiens [5]): 8.57 µM
38 | 1.1 | COc1ccc(NC(=O)c2cc(OCCCN(C)C)nn2Cc2ccccc2)cc1 | AUC (Rattus norvegicus [8]): 61.1 ng·h/mL; EC50 [2]: 5.49 µM
39 | 0.84 | CN(C)CCCOc1nn(CCc2ccccc2)c2ccccc12 | 
40 | 1 | CN(C)CCCOc1nn(Cc2ccccc2)c2ccccc12 [BENZYDAMINE] | EC50 [2]: 1.02 µM; IC50 (Homo sapiens [5]): 6.67 µM
41 | 0.56 | CN(C)CCCCCOc1nn(Cc2ccccc2)c2ccccc12 | 
42 | 0.73 | CN(C)CCCOc1ccn(Cc2ccccc2)n1 | 
